viability, differential viability (reversal) and inhibition data for 14 molecules are collected here from PubChem BioAssay.

As a reminder, the viability is a read-out of living cells in per cent, often relative to untreated cells. As a reminder, the inhibition is the drop in the measured response relative to a control, in per cent.

The source made the active and inactive calls.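 Rule for the calls, unless noted: active = viability at or under a set limit in both replicates, limit being median viability minus 3 SD (cut at about 48% in these data, passing the limit was not always enough); inconclusive = at or under the limit in just one replicate; inactive = at or above the limit in both replicates.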

Assay [1] can be described thus: SK-BR-3 cell growth inhibitors, pilot screen, 24 h, human (AID 572;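 active = viability at or below 10% of carrier control in both of two separate runs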;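 note: compound exposure lasted between 18 and 24 h rather than exactly 24 h; 100% = carrier-treated control wells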). Conditions: SK-BR-3 viability, CellTiter-Glo luminescence, at 10 µM, stronger effect = lower value. A general note: In ATP-based viability assays light output follows the ATP content of the culture.
Assay [2] is described as follows: HUVEC growth inhibition – cell-based, human, primary screen (AID 575;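 active = viability at or below 30% in both replicate assays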;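 note: 100% = median of untreated cell wells with 0.1% DMSO on each plate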). Conditions: HUVEC proliferation, CellTiter-Glo luminescence, 72 h; at 10 µM; stronger effect = lower value. The essentials:
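Test system: primary human umbilical vein endothelial cells; medium: endothelial basal medium with 2% FBS plus growth supplements; dosing: 10 µM compound only; times: 72 h treatment at 37 °C; signal: CTG luminescence; read-out: % viability relative to median vehicle-well signal on each plate; control set: vehicle and MePR control wells; plate: 384-well, collagen-coated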

A short description of assay [3]: growth inhibitors of H69AR lung tumor, primary screen, human, duplicate replicates (AID 580).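 Note: 100% = mean luminescence of untreated wells and 0% = no signal.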 Conditions: H69AR lung tumor cells viability, ATP luminescence, 72 h; at 10 µM; stronger effect = lower value.
Assay [4] is described as follows: reversal of MRP1-mediated doxorubicin resistance, pilot screen, H69AR cells, doxorubicin co-treatment (AID 601;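 active = viability loss from added drug above about 55%, and viability with drug at most 40%, in both replicates, limit read from the data, passing the limit was not always enough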). Conditions: CellTiter-Glo, 72 h, at 10 µM; for differential viability (reversal): stronger effect = higher value.
Assay [5] in a line: 384-well plate pilot, post-Golgi transport modulator project, inhibition of yeast transport mutant growth (AID 636; in the data active = inhibition above about 31%). Conditions: absorbance 615 nm, about 18 h, stronger effect = higher value.
Assay [6] can be described thus: growth suppression of yeast trafficking mutant, preliminary HTS, modulators of trafficking downstream of Golgi apparatus project, 1536-format plate, OD 615 nm (AID 637; in the data active = inhibition above about 30%). Conditions: yeast transport mutant growth, absorbance 615 nm, 18 h; stronger effect = higher value.
The mark [7] stands for this setting: H69AR cells + 2 uM doxorubicin, measured here: viability with 2 uM doxorubicin, stronger effect = lower value.
Setting [8] is: H69AR cells, compound alone cytotoxicity.

`Cc1nn(C)c(C)c1NC(=O)CSc1nc(Cc2ccccc2)nc2c1cnn2-c1ccccc1`: the viability is 116% (inactive) in assay [1]; 88% (inactive) in assay [2]; 78.8% (inactive) in assay [3]; 78.7% in assay [4] (setting [7]); 78.8% in assay [4] (setting [8]). Further, in assay [4] (H69AR cells + 2 uM doxorubicin), the differential viability (reversal) was 0.07% (inactive). The results for the inhibition in assay [5] and in assay [6] were -2.05% (inactive) and 5.48% (inactive), respectively.
In the case of `CCOC(=O)Nc1nnc(-c2ccccc2OC)s1`, the viability in assay [1] was 86% (inactive); in assay [2] it was 98.2% (inactive); in assay [3] it was 93.9% (inactive); in assay [4] (setting [7]), 93.3%; in assay [4] (setting [8]) it was 93.9%. Further, in assay [4] (H69AR cells + 2 uM doxorubicin), the differential viability (reversal) was 0.53% (inactive). The values for the inhibition in assay [5] and in assay [6] were -0.14% (inactive) and -4.68% (inactive), respectively.
Consider `COc1cc(NC2c3ccccc3C(=O)N2c2ccc(C)cn2)cc(OC)c1OC` (configuration not stated), for which the viability is 90.5% (inactive) in assay [1]; 85.5% (inactive) in assay [2]; 88.7% (inactive) in assay [3]; 85% in assay [4] (setting [7]); 88.7% in assay [4] (setting [8]). In assay [4] (H69AR cells + 2 uM doxorubicin), the differential viability (reversal) was 3.73% (inactive). Further, the inhibition in assay [5] is -1.41% (inactive); in assay [6] it was 1.17% (inactive).
For the molecule `O=C(O)C(c1ccccc1)N1CCCC1` (configuration not stated), the viability was 106% (inactive) in assay [1]; 102% (inactive) in assay [2]; 95.9% (inactive) in assay [3]; 79.5% in assay [4] (setting [7]); 95.9% in assay [4] (setting [8]). Moreover, the differential viability (reversal) in assay [4] (H69AR cells + 2 uM doxorubicin) is 16.4% (inactive). Also, the results for the inhibition in assay [5] and in assay [6] were -5.6% (inactive) and -3.64% (inactive), respectively.
Turning to `CCCN(CCC)C(=O)CC(c1ccc(F)cc1)c1ccco1` (configuration not stated), the viability in assay [1] is 71% (inactive); in assay [2], 80.7% (inactive); in assay [3], 80.8% (inactive); in assay [4] (setting [7]), 86.8%; in assay [4] (setting [8]), 80.8%. In assay [4] (H69AR cells + 2 uM doxorubicin), the differential viability (reversal) was -6.06% (inactive). Moreover, the inhibition was -5.48% (inactive) in assay [5] and -0.91% (inactive) in assay [6].
Consider `NC(=O)OCC(COC(N)=O)c1ccccc1`, for which the viability in assay [1] was 132% (inactive); in assay [2], 89.3% (inactive); in assay [3] it was 90.7% (inactive); in assay [4] (setting [7]), 97.5%; in assay [4] (setting [8]), 90.7%. Also, the differential viability (reversal) in assay [4] (H69AR cells + 2 uM doxorubicin) is -6.82% (inactive). The inhibition in assay [5] is -0.13% (inactive); in assay [6], 2% (inactive).
Consider `O=C(CN1CCC(O)(c2ccc3c(c2)OCO3)CC1)OC1CCCCC1`, for which the viability in assay [1] is 83% (inactive); in assay [2], 103% (inactive); in assay [3], 96.8% (inactive); in assay [4] (setting [7]), 93.4%; in assay [4] (setting [8]) it was 96.8%. The differential viability (reversal) in assay [4] (H69AR cells + 2 uM doxorubicin) was 3.36% (inactive). Further, the inhibition in assay [5] is -7.3% (inactive); in assay [6], 2.73% (inactive).
Take `CCOC(=O)N1CCN(C(=O)c2cn(CC)c3cc(N4CCN(C)CC4)c(F)cc3c2=O)CC1`: the viability in assay [1] is 100% (inactive); in assay [2] it was 101% (inactive); in assay [3], 104% (inactive); in assay [4] (setting [7]) it was 103%; in assay [4] (setting [8]) it was 104%. The differential viability (reversal) in assay [4] (H69AR cells + 2 uM doxorubicin) is 1.33% (inactive). The inhibition was -7.26% (inactive) in assay [5] and 7.74% (inactive) in assay [6].
For the molecule `CN(C(=O)C1CCOC1)c1nnc(-c2cccnc2)s1` (configuration not stated), the viability was 92% (inactive) in assay [1]; 101% (inactive) in assay [2]; 88.5% (inactive) in assay [3]; 84.3% in assay [4] (setting [7]); 88.5% in assay [4] (setting [8]). Besides, in assay [4] (H69AR cells + 2 uM doxorubicin), the differential viability (reversal) is 4.19% (inactive). For the same molecule, the inhibition is -1.23% (inactive) in assay [5] and 19.4% (inactive) in assay [6].
`CC(C)C12CN3CC(C(C)C)(CN(C1)C3c1ccc3c(c1)OCO3)C2=O` (configuration not stated): the viability in assay [1] was 117% (inactive); in assay [2], 91.8% (inactive); in assay [3] it was 85.5% (inactive); in assay [4] (setting [7]), 86.2%; in assay [4] (setting [8]) it was 85.5%. Moreover, in assay [4] (H69AR cells + 2 uM doxorubicin), the differential viability (reversal) is -0.655% (inactive). The inhibition was -1.6% (inactive) in assay [5] and 0.18% (inactive) in assay [6].
In the case of `Cc1ccc(S(=O)(=O)N2CCN(S(=O)(=O)N(C)C)CC2)cc1`, the viability in assay [1] was 123% (inactive); in assay [2] it was 107% (inactive); in assay [3] it was 103% (inactive); in assay [4] (setting [7]) it was 94.7%; in assay [4] (setting [8]), 103%. Also, in assay [4] (H69AR cells + 2 uM doxorubicin), the differential viability (reversal) is 8.38% (inactive). Also, the inhibition in assay [5] is -3.15% (inactive); in assay [6], -4.68% (inactive).
Take `CCC(=O)OC1(C#CCOc2ccc(OC)cc2)CCN(C)CC1`: the viability in assay [1] was 94% (inactive); in assay [2], 105% (inactive); in assay [3], 105% (inactive); in assay [4] (setting [7]), 103%; in assay [4] (setting [8]), 105%. Moreover, in assay [4] (H69AR cells + 2 uM doxorubicin), the differential viability (reversal) was 1.41% (inactive). The inhibition in assay [5] was -0.53% (inactive); in assay [6], 1.64% (inactive).
With `COCCNC(=O)C(c1ccc(C)o1)N(C(=O)c1snc(C(N)=O)c1N)c1ccc(C)cc1` (configuration not stated), the viability was 100% (inactive) in assay [1]; 87.5% (inactive) in assay [2]; 92.1% (inactive) in assay [3]; 83.1% in assay [4] (setting [7]); 92.1% in assay [4] (setting [8]). The differential viability (reversal) in assay [4] (H69AR cells + 2 uM doxorubicin) was 9.05% (inactive). Moreover, the figures for the inhibition in assay [5] and in assay [6] were -3.87% (inactive) and 3.64% (inactive), respectively.
`CC(=O)C1=C(NC(=O)c2ccccc2F)C[C@@H]2[C@H]1C2(C)C`: the viability is 90% (inactive) in assay [1]; 99.2% (inactive) in assay [2]; 91.3% (inactive) in assay [3]; 89.5% in assay [4] (setting [7]); 91.3% in assay [4] (setting [8]). Besides, the differential viability (reversal) in assay [4] (H69AR cells + 2 uM doxorubicin) was 1.76% (inactive). Besides, the inhibition in assay [5] is -10.7% (inactive); in assay [6], -3.55% (inactive).
